The test system of data set [1] is Mycolicibacterium smegmatis. The data set can be described thus: Antibacterial activity against Mycobacterium smegmatis mc2 155 expressing tomato RFP assessed as bacterial growth inhibition incubated for 3 days in 7H9 medium by RFP fluorescence based broth microdilution method. Conditions: mc2 155, 72 h, time 3 day. The data set is classed as functional. The method, boiled down:
(§1)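 Broth microdilution in 7H9 with 10 % ADS and 0.05 % Tween 80. Twofold nine-point dilution series. Inoculum 5 x 10⁵ cells/mL taken from a mid-log preculture. Incubation at 37 °C, 3 days for M. smegmatis and M. abscessus, 5 days for M. intracellulare. Read-out by RFP fluorescence (ex 544/em 590 nm). Controls were 1 % DMSO and 100 μM amikacin. MIC₉₀ from duplicates, averaged.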

Data set [2] has as its system Mycobacterium tuberculosis. The data set can be described thus: Antibacterial activity against Mycobacterium tuberculosis H37Rv ATCC 27294 assessed as bacterial growth inhibition incubated for 7 days in 7H9 medium by optical density based microplate reader analysis. It is filed as functional. Conditions: H37Rv ATCC 27294, 168 h, time 7 day. The method, boiled down:
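Compounds serially diluted in flat-bottom 96-well plates. Mid-log culture mixed in to a final OD₆₀₀ of 0.05. Sealed plates incubated in humidified boxes at 37 °C for 7 days with shaking at 80 rpm. Turbidity read at 600 nm. MIC₉₀ taken from dose–response curves. Two biological replicates, averaged.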

Data set [3] deals with Mycobacteroides abscessus. The data set can be described thus: Antibacterial activity against Mycobacterium abscessus ATCC 19977 expressing tomato RFP assessed as bacterial growth inhibition incubated for 3 days in 7H9 medium by RFP fluorescence based broth microdilution method. Conditions: ATCC 19977, 72 h, time 3 day. The data set is classed as functional. Put shortly: as §1
For orientation: Broth dilution looks for growth in wells or tubes with falling amounts of substance.

The test system of data set [4] is Mycobacteroides abscessus. The data set can be described thus: Antibacterial activity against Mycobacterium abscessus ATCC 19977 expressing tomato RFP assessed as bacterial growth inhibition incubated for 3 days in MHII medium by RFP fluorescence based broth microdilution method. The note with it: ATCC 19977, 72 h, time 3 day. The data set is classed as functional. Put shortly: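 Broth microdilution in MHII broth with 0.05 % Tween 80, against the RFP-expressing strain. Twofold nine-point dilution series. Inoculum 5 x 10⁵ cells/mL from a mid-log preculture. Incubated 3 days at 37 °C. Read-out by RFP fluorescence (ex 544/em 590 nm). Controls were 1 % DMSO and 100 μM amikacin. MIC₉₀ from duplicates, averaged.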

For data set [5], the system named is Mycobacterium intracellulare. The data set can be described thus: Antibacterial activity against Mycobacterium intracellulare ATCC 35761 expressing tomato RFP assessed as bacterial growth inhibition incubated for 5 days in 7H9 medium by RFP fluorescence based broth microdilution method. The data set is classed as functional. Conditions: ATCC 35761, 120 h, time 5 day. Put shortly:
as §1

For data set [6], the system named is Mycobacteroides abscessus. The data set can be described thus: Antibacterial activity against Mycobacterium abscessus Bamboo harboring inactive clarithromycin-sensitive erm41 C28 sequevar assessed as bacterial growth inhibition incubated for 3 days in 7H9 medium by optical density based method. The data set is classed as functional. Conditions: 72 h, time 3 day.

Data set [7] relates to Mycobacteroides abscessus. The data set can be described thus: Antibacterial activity against Mycobacterium abscessus ATCC 19977 expressing tomato RFP infected in human THP-1 cells assessed as bacterial growth inhibition incubated for 4 days in RPMI medium by RFP fluorescence based assay. The data set is classed as functional. Conditions: ATCC 19977, 96 h, time 4 day. The method, boiled down: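 RFP M. abscessus washed, moved into RPMI, filtered through 5 µm and opsonised with 10 % human serum for 30 min. THP-1 cells infected at MOI 5:1 with PMA 40 ng/mL for 4 h at 37 °C, then washed. Infected cells (1x10⁵/well) given a ten-point twofold series. Incubated 4 days at 37 °C, 5 % CO₂. Cells PFA-fixed and DAPI-stained. RFP quantified by imaging. Controls were DMSO and 1.5 µM bedaquiline. Duplicate.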

The test system of data set [8] is Mycobacteroides abscessus. The data set can be described thus: Bactericidal activity against Mycobacterium abscessus ATCC 19977 assessed as reduction in viable bacteria at 6.25 to 12.5 uM incubated for 4 days by microplate dilution assay. It is filed as functional, organism-based. The note with it: dose 6.25-12.5 µM, time 4.0 day.
Data set [9] relates to Mycobacteroides abscessus. The data set can be described thus: Bactericidal activity against Mycobacterium abscessus ATCC 19977 assessed as reduction in viable bacteria incubated for 4 days by microplate dilution assay. It is filed as functional. The note with it: time 4 day.
Data set [10] concerns Mycobacteroides abscessus. The data set can be described thus: Antibacterial activity against MMV688845-resistant Mycobacterium abscessus Bamboo 845R-2.1 harboring rpoB/beta subunit P473L mutation assessed as bacterial growth inhibition incubated for 3 days by optical density based analysis. It is filed as functional. Conditions: Bamboo 845R-2.1, 72 h, time 3 day. The method, boiled down:
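Tenfold-point twofold dilution series in 7H9, final DMSO 1 %. Final ranges typically 50–0.098 or 6.25–0.012 μM. Mid-log culture added to an initial OD₆₀₀ of 0.05 (5*10⁶ CFU/mL). Incubated 3 days at 37 °C with shaking at 110 rpm. Growth taken as OD₆₀₀ on day 3 minus day 0, as % of drug-free wells. MIC₉₀ read visually from the curves. Clarithromycin as control. Two biological replicates, averaged.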

Data set [11] can be described thus: Stability in human plasma at 1 uM measured over 120 mins by HPLC-MS/MS analysis. It is filed as ADME, cell-free. The note with it: 2 h.
Data set [12] can be described thus: Stability in mouse plasma at 1 uM measured over 120 mins by HPLC-MS/MS analysis. The data set is classed as ADME, cell-free. Conditions: 2 h.
Data set [13] is described as follows: Metabolic stability in pooled human liver microsomes assessed as half life at 2 uM measured over 40 mins in presence of NADPH-cofactor system by HPLC-MS/MS analysis. It is filed as ADME, Microsome. Put shortly: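 Pooled mixed-gender human liver microsomes at 0.42 mg protein/mL in 100 mM phosphate pH 7.4 with MgCl₂ and an NADPH-regenerating system. Test compound 2 μM, 1.6 % solvent, at 37 °C. Five time points over 40 min, stopped with acetonitrile, analysed by HPLC-MS/MS. t1/2 from the slope of ln(AUC) versus time. Controls lacked NADPH. Duplicates.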
A general note: Microsomes from liver hold many membrane-bound enzymes, among them those of drug oxidation.

The subject of a further data set is A-375. The data set can be described thus: Cytotoxicity against human A-375 cells assessed as reduction in cell viability incubated for 72 hrs by SRB assay. It is filed as toxicity, cell-based. (In general: In SRB staining, fixed cells bind dye roughly in proportion to their protein.)
Another data set concerns HT-29. The data set can be described thus: Cytotoxicity against human HT-29 cells assessed as reduction in cell viability incubated for 72 hrs by SRB assay. It is filed as toxicity, cell-based.
For a further data set, the system named is MCF7. The data set can be described thus: Cytotoxicity against human MCF7 cells assessed as reduction in cell viability incubated for 72 hrs by SRB assay. It is filed as toxicity, cell-based.
The next data set deals with A2780. The data set can be described thus: Cytotoxicity against human A2780 cells assessed as reduction in cell viability incubated for 72 hrs by SRB assay. It is filed as toxicity, cell-based.
Data set [14] in a line: Cytotoxicity against mouse NIH3T3 cells assessed as reduction in cell viability incubated for 72 hrs by SRB assay. The note with it: mouse, NIH3T3 cells. It is filed as toxicity, cell-based.
The test system of another data set is HeLa. The data set can be described thus: Cytotoxicity against human HeLa cells assessed as reduction in cell viability incubated for 72 hrs by SRB assay. It is filed as toxicity, cell-based.
The nature of data set [15]: Kinetic solubility of compound in PBS at 0.78 to 500 uM measured immediately by nephelometric method. Conditions: buffer, dose 0.78-500 µM. It is filed as physicochemical. Put shortly:
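DMSO stocks prediluted in DMSO, then diluted 1:50 into PBS (2 % DMSO final) and read immediately by nephelometry at 0.78–500 μM; blank-corrected data fitted by segmental regression; quadruplicates from one stock.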

Data set [16] relates to Mycobacteroides abscessus. The data set can be described thus: Antibacterial activity against Mycobacterium abscessus. The data set is classed as functional.
For data set [17], the system named is Mycobacterium tuberculosis. The data set can be described thus: Antibacterial activity against Mycobacterium tuberculosis. The data set is classed as functional.

One compound from ChEMBL document CHEMBL5344415, “Synthesis and Characterization of Phenylalanine Amides Active against Mycobacterium abscessus and Other Mycobacteria” (J Med Chem, 2023) can be followed below.

One may read the MIC90 as an inhibitory concentration at the 90% level, which refers to growth in some studies and to a panel of isolates in others. The MIC50 is an inhibitory concentration at the 50% level, which refers to growth in some studies and to a panel of isolates in others. In general, EC50 refers to the concentration giving half of the maximal effect.

In brackets after ≈: the same amount, converted by molar mass. Activity calls are given as the source filed them. The calls are words filed in the database; no cut-off is given here.

With `O=C(N[C@H](Cc1ccccc1)C(=O)Nc1ccccc1N1CCOCC1)c1cccs1`, the MIC90 in data set [1] stood at 0.78 µM (≈ 0.34 µg/mL); in [2] it was 0.78 µM (≈ 0.34 µg/mL); in data set [3], 6.25 µM (≈ 2.72 µg/mL); in data set [4], 12.5 µM (≈ 5.44 µg/mL); in data set [5], 0.78 µM (≈ 0.34 µg/mL); in data set [6] it was 4.4 µM (≈ 1.92 µg/mL). The MIC90 in data set [7] was 12.5 µM (≈ 5.44 µg/mL); in [10] it was above 100 µM; in [16], 7 µM (≈ 3.05 µg/mL); in [17], 1.2 µM (≈ 0.523 µg/mL). Moreover, the results for the MIC50 in data set [6] and in data set [7] were 1.7 µM (≈ 0.74 µg/mL) and 1.56 µM (≈ 0.679 µg/mL), respectively. Also, the result in data set [8] was inactive. Also, the MBC99 in [9] turned out to be 50 µM (≈ 21.8 µg/mL). Also, the Stability entry in data set [11] is given as “Stable”; in data set [12], “Unstable”. Further, in [13], the t1/2 is on record as 1.7 min. Further, the EC50 in the data set on A-375, in the data set on HT-29, in the data set with MCF7, in the data set on A2780 and in the data set with HeLa was above 30 µM each time. Also, the EC50 at 72 h in data set [14] was above 30 µM. In addition, the Kinetic_solubility in [15] was 82 µM.
